Compound activity deposited in PubChem BioAssay by several laboratories.
SENP1 FRET inh = human SENP1 catalytic domain inhibitors, primary screen, biochemical, FRET, uHTS; 360,000 tested, 0.21% active; Sentrin-specific protease 1 (Homo sapiens), Q9P0U3; inhibition, % at 10 µM; recombinant SENP1 catalytic domain, CyPet-SUMO1-YPet FRET cleavage; AID 624204, 2012;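 active = inhibition at least 30% at 10 µM, raw YFP signal under a set limit, fluorescence ratio 0.5 to 1.5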;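 note: 0% = enzyme with DMSO and 100% = no enzyme wells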
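Test system: hSENP1 catalytic domain, recombinant; Amount: 20 pM final SENP1 enzyme; Medium: Tris pH 8 buffer plus EDTA, NaCl, BME, BSA, NP40, catalase; Schedule: 50 min enzyme reaction, room temperature, light-protected; Technique: FRET fluorescence in CFP and YFP emission channels; Controls: no-enzyme wells low, DMSO-plus-enzyme wells high control.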
DSG3 Ab inh = inhibitors of pemphigus antibody binding to DSG3, primary screen, biochemical, bead-based, flow cytometry, scFv-GFP. Desmoglein-3 (Homo sapiens), P32926. DSG3-coupled beads, scFv-anti-DSG3-GFP binding; active compounds read low. binding (percent of control), % at 10 µM. 310,000 tested, 0.48% active. AID 588358, 2011;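 active = binding more than 3 SD below its plate's average and above zero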;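 note: hits lower antibody fragment binding to DSG3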
Target sequence (P32926 whole entry, looked up, the tested form may be a part): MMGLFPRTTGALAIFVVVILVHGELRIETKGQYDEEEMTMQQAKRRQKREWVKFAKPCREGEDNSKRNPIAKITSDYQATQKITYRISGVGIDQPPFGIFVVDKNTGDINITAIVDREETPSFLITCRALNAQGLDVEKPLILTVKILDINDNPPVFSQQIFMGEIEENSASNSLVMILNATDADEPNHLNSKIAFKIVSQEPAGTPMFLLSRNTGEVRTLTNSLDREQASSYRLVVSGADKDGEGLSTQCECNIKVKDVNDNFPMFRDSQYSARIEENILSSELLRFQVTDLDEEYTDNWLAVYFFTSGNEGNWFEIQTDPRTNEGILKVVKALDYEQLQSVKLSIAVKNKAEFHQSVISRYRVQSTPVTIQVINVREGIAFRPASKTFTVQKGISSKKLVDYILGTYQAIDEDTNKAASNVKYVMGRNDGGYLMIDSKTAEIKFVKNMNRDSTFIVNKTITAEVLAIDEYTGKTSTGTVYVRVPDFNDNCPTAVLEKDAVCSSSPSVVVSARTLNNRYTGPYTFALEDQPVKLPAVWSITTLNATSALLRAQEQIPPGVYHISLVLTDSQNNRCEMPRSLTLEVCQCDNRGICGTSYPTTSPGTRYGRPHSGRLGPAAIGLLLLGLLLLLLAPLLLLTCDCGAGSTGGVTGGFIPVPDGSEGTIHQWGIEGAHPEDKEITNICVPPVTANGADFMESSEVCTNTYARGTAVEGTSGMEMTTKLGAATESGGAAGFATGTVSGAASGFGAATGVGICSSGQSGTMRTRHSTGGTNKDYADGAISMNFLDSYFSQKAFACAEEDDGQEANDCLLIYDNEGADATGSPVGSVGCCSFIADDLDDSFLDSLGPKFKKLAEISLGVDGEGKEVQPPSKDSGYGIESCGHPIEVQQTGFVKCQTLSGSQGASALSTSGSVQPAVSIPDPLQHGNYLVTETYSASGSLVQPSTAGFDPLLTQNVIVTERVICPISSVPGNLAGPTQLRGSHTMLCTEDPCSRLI
HNF4A DNA FP = change in binding of human HNF4A to DNA, primary screen, biochemical, fluorescence polarization, FITC-DNA; Hepatocyte nuclear factor 4-alpha (Homo sapiens), P41235; 1 h; activity change, % at 10 µM; 360,000 tested, 0.3% active; AID 1224865, 2016; in the data active = activity change above about 30%, passing the limit was not always enough
Myeloid diff 2 = induction of myeloid progenitor differentiation, primary screen, cell-based, flow cytometry, MLPCN library. ER-HoxA9 myeloid progenitors, lysozyme-GFP differentiation. calls only at 10 µM. 360,000 tested, 1% active;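 active = normalized GFP-positive differentiation at or above the plate's own cutoff, the solvent-only control mean plus 3 SD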;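 note: cells exposed to compound for four days before flow analysis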
Exocytosis inh = LAMP-1 surface exposure blockers, TALL-104 cells – cell-based, flow cytometry, MLPCN library, primary screen; TALL-104 LAMP-1 surface exposure; cells stimulated with thapsigargin and PMA; inhibition, % at 10 µM; 360,000 tested, 0.66% active; AID 651702, 2012;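 active = inhibition above about 55%, limit read from the data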
H9c2 protect = cardioprotection against H2O2-induced cell death, primary screen, uHTS, H9c2 cells, ATPLite luminescence | 360,000 tested, 0.63% active | AID 588492, 2011 | protection from H2O2 cell death, % at 20 µM | H9c2 cardiomyocytes, H2O2 injury protection, 2 h;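 active = compounds giving at least 50% protection of heart cells from peroxide-induced death in the single-dose screen, raw or plate-pattern-corrected value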;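 note: 0% = DMSO wells with peroxide and 100% = DMSO wells without peroxide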
Numbers without * were called inactive; i = inactive; / = no result shown; + = active, no number. An excerpt weighted towards active compounds, which were near 3% of everything screened.

SMILES	SENP1 FRET inh	DSG3 Ab inh	HNF4A DNA FP	Myeloid diff 2	Exocytosis inh	H9c2 protect
O=C(NCc1ccccn1)C1CCN(C(=O)c2cc3sccc3n2Cc2ccc(F)cc2)CC1	-8	283	3	+	0	-11
COc1ccc(C(=O)c2sc3nc(-c4ccccc4)ccc3c2N)cc1	-25	101	28	+	4	-6
COc1cccc(OCCNC(=O)c2cc([N+](=O)[O-])cc([N+](=O)[O-])c2)c1	0	105	-1	+	-3	4
Cc1cc(NCc2ccco2)n2ncnc2n1	-1	100	2	i	2	-6
Cc1cc(C)nc(N2CCCC(C(=O)Nc3cccc(Cl)c3)C2)n1 (centres undefined)	0	115	0	i	6	2
O=C(Nc1nnc(C2CC2)s1)c1cc(-c2ccccc2)nn1-c1ccccc1	-1	/	1	i	2	52*
OCC1CCCC(n2cnc3c(=S)nc[nH]c32)O1 (centres undefined)	0	87	4	+	2	1
CC(c1ccco1)N(C(=O)c1ccc(Cl)c([N+](=O)[O-])c1)c1ccccn1 (centres undefined)	1	/	3	i	2	-3
Cc1nc2ccccc2c(=O)n1/N=C/c1ccc(OC(F)F)cc1	3	103	-2	i	-7	10
CCCCOP(=O)(OCCCC)C1(NS(=O)(=O)c2ccccc2)C=CC(=O)c2ccccc21 (centres undefined)	1	102	1	i	99*	-12
COc1ccc(Cl)cc1N(CC(=O)NCCSc1ccccn1)S(=O)(=O)c1ccccc1	2	85	-2	i	69*	6
Cc1cc2nc(C(C)(C)C)c(Cc3ccsc3)n2c(C)c1Br	-8	/	5	i	0	/
C=CCN(CC=C)C(=O)Nc1cc(OC)ccc1OC	2	103	3	i	-4	-4
CC(=O)c1sc(NC(=O)c2oc3ccc(F)cc3c2C)nc1C	-12	102	9	i	2	-14
O=C(N/N=C/C(Br)=C/c1ccccc1)c1cnccn1	1	113	12	+	-1	-9
CC(=O)Oc1ccc(C(=O)Nc2cccc(C(=O)Nc3ccccc3C(=O)O)c2)cc1	2	100	-1	i	-1	4
O=C(NCc1ccncc1)[C@@H]1CCCN1C(=O)[C@@H]1CCCN1C(=O)c1ccccc1	1	/	0	i	3	/
NC(N)=NN=C(c1ccc(F)cc1)c1ccc(C(F)(F)F)cc1	0	94	1	/	57*	-20
C=CCC[C@H](Cc1ccc(F)cc1)C(=O)OC[C@H](Cc1c[nH]c2ccccc12)NC(=O)[C@H](CC=C)CC(=O)N(CCO)Cc1ccccc1	1	103	-4	i	59*	-6
CC1=C(C(=O)OCC(C)C)C(c2cccc(F)c2)N2C(=O)C(C)SC2=N1 (centres undefined)	0	98	1	i	59*	3
O=C(NCCc1ccccc1C(F)(F)F)C1CCC(=O)N(CCCN2CCCC2=O)C1 (centres undefined)	2	105	-2	i	-5	12
